Screens (PubChem)
KDM4C inh: inhibitors of human demethylase GASC-1 KDM4C | 96,000 tested, 0.15% active | inhibition, % at 12.5 µM | GST-KDM4C 2-372, H3K9me3 peptide, LANCE TR-FRET | AID 720574;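 active = mean replicate inhibition above about 25%, with at least 55% of replicates also reaching it, limit read from the data, passing the limit was not always enough; inconclusive = only one of those two conditions met; inactive = neither condition met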
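material = GST-tagged GASC-1 (JMJD2C) catalytic fragment, aa 2-372 | amount = enzyme final amount 10 nM | medium = HEPES buffer, pH 7.5, plus ascorbate | also added = H3K9me3 peptide substrate, Fe(II), 2-oxoglutarate | dosing = single dose | times = 30 min demethylation and 1 h detection at room temperature | detection = LANCE TR-FRET | read-out basis = Fall in 671/618 emission ratio as inhibition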
IDH1 R132H inh: IDH1 R132H (human) inhibition. 70,000 tested, 0.18% active. inhibition, % at 10 µM. O75874. IDH1 R132H reductase, diaphorase/resazurin fluorescence, 60 min; in the data active = inhibition above about 34%; inconclusive = no clear call, values can overlap the other calls; inactive = below about 11%
Target sequence (O75874 whole entry R132H): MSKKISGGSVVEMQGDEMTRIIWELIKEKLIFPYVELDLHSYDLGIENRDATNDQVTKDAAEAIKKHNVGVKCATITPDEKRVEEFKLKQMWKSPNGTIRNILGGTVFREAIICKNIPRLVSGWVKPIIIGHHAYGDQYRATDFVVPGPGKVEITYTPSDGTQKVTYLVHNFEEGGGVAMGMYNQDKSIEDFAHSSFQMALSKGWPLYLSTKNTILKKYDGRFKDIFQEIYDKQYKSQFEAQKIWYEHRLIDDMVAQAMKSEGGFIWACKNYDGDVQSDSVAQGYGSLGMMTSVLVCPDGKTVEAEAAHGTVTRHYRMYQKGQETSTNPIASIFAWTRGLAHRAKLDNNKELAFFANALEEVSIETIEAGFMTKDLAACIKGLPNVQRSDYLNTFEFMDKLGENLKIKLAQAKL
T cruzi growth-1: T. cruzi proliferation inhibition. T. cruzi beta-gal in NIH3T3, GalScreen luminescence, 90 h. inhibition, % at 8.34 µM. 77,000 tested, 5.9% active;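 active = mean inhibition above about 93%, with at least 55% of replicates each passing it, limit read from the data, passing the limit was not always enough; inconclusive = only one of those two conditions holds; inactive = neither condition holds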
T cruzi growth-2: Trypanosoma cruzi proliferation inhibition | shares compounds with T cruzi growth-1 | inhibition, % at 8.35 µM | 5,600 tested, 72% active | T. cruzi beta-gal in NIH3T3, GalScreen luminescence, 90 h;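 active = mean replicate inhibition above about 95% and at least 55% of replicates individually reaching it, limit read from the data; inconclusive = only one of the two criteria is met; inactive = neither criterion is met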
T cruzi growth-3: inhibitors of T. cruzi proliferation. shares compounds with T cruzi growth-1. T. cruzi beta-gal in NIH3T3, GalScreen luminescence, 90 h. inhibition, % at 2.09 µM. 5,600 tested, 21% active. AID 651740;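 active = mean inhibition above about 95%, with at least 55% of replicates also reaching it, limit read from the data; inconclusive = meets just one of the two conditions; inactive = meets neither condition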
3T3 cytotox: kills mouse NIH/3T3 fibroblasts; shares compounds with T cruzi growth-1; NIH/3T3 viability, CellTiter-Glo ATP luminescence, 90 h; cytotoxicity (signal decrease), % at 8.35 µM; 5,600 tested, 14% active; AID 651742;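 active = mean signal decrease across replicates above about 35% based on untreated-well scatter, with enough replicates individually passing, limit read from the data; inconclusive = no rule stated though some were filed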
NIH3T3 tox 2: NIH/3T3 (mouse) viability loss. shares compounds with T cruzi growth-1. NIH/3T3 viability, CellTiter-Glo ATP luminescence, 90 h. inhibition, % at 24.9 µM. 5,600 tested, 56% active. AID 651744;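 active = mean loss of cell viability signal at or above a set limit, and enough replicates individually reaching it; inconclusive = meets only the mean limit or only the replicate share; inactive = meets neither condition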
Of the large screens only hits and unclear results are named; the others gave an inactive call (follow-up assays come after a bar, where shown). Shown is part of a subset that was picked to be rich in hits.

C[C@H]1CN([C@@H](C)CO)C(=O)c2cccc(NC(=O)Nc3ccc(C(F)(F)F)cc3)c2O[C@H]1CN(C)C(=O)Nc1cccc2ccccc12	T cruzi growth-1 100.6 (no result: IDH1 R132H inh) | T cruzi growth-2 inactive | T cruzi growth-3 112.5 | 3T3 cytotox 62.6 | NIH3T3 tox 2 105.0
Cc1ccc(S(=O)(=O)Nc2ccc3c(c2)C(=O)N([C@@H](C)CO)C[C@H](C)[C@@H](CN(C)S(=O)(=O)c2ccc(C)cc2)OCCCC[C@@H](C)O3)cc1	T cruzi growth-1 102 | T cruzi growth-2 105 | T cruzi growth-3 inactive | 3T3 cytotox inactive | NIH3T3 tox 2 inactive
C[C@@H]1CCCCO[C@H](CN(C)C(=O)Nc2ccc(C(F)(F)F)cc2)[C@@H](C)CN([C@H](C)CO)C(=O)c2cc(NC(=O)Cc3ccccc3)ccc2O1	none
C[C@@H]1CN([C@@H](C)CO)S(=O)(=O)c2ccc(-c3ccc(C(=O)N(C)C)cc3)cc2O[C@H]1CN(C)Cc1ccc2c(c1)OCO2	none (no result: IDH1 R132H inh, T cruzi growth-1)
C[C@H]1CN([C@@H](C)CO)S(=O)(=O)c2ccc(C#Cc3ccccc3F)cc2O[C@@H]1CN(C)C(=O)Cc1cccnc1	none
C[C@@H]1CN([C@H](C)CO)C(=O)c2cc(NS(=O)(=O)c3cccs3)ccc2O[C@@H](C)CCCCO[C@H]1CN(C)Cc1ccc2c(c1)OCO2	none (no result: IDH1 R132H inh)
COc1cc(OC)c(NC(=O)CN(C)S(=O)(=O)c2ccc(Br)cc2)cc1Cl	none (no result: KDM4C inh, T cruzi growth-1)
COc1ccc(NC(=O)Nc2ccc3c(c2)C(=O)N([C@@H](C)CO)C[C@H](C)[C@@H](CN(C)S(=O)(=O)c2ccc(F)cc2)OCCCC[C@@H](C)O3)cc1	none (no result: IDH1 R132H inh)
C[C@@H]1CCCCO[C@@H](CN(C)C(=O)Nc2ccc(C(F)(F)F)cc2)[C@H](C)CN([C@@H](C)CO)C(=O)c2cc(NC(=O)c3ccccc3)ccc2O1	none (no result: IDH1 R132H inh)
c1ccc(OCc2nc3ccccc3n2Cc2ccccn2)cc1	none (no result: KDM4C inh, T cruzi growth-1)
CC(C)NC(=O)N1CC[C@@H]2[C@H]1c1cc(-c3cccc(F)c3)ccc1N(C)[C@H]2CO	none (no result: IDH1 R132H inh)
Cc1ccc(S(=O)(=O)Nc2ccc3c(c2)C(=O)N([C@@H](C)CO)C[C@@H](C)[C@@H](CN(C)C(=O)Nc2ccc(C(F)(F)F)cc2)OCCCC[C@H](C)O3)cc1	none (no result: IDH1 R132H inh)
C[C@H]1CN([C@@H](C)CO)C(=O)Cc2cc(NC(=O)C3CCCCC3)ccc2O[C@@H]1CN(C)Cc1ccc(-c2ccccc2)cc1	T cruzi growth-1 99 | T cruzi growth-2 104 | T cruzi growth-3 inactive | 3T3 cytotox inactive | NIH3T3 tox 2 inactive
CCn1c(SCC(=O)Nc2ccccc2C(F)(F)F)nnc1-c1ccc(N)cc1	none (no result: KDM4C inh, T cruzi growth-1)
COc1cccc(NC(=O)Cn2cc(C(=O)C(C)(C)C)c3ccccc32)c1	none (no result: KDM4C inh, T cruzi growth-1)
C[C@@H]1CN([C@H](C)CO)C(=O)c2cccc(NC(=O)Nc3ccc(C(F)(F)F)cc3)c2O[C@@H]1CN(C)Cc1ccc(Oc2ccccc2)cc1	T cruzi growth-1 120 (no result: IDH1 R132H inh) | T cruzi growth-2 97 | T cruzi growth-3 98 | 3T3 cytotox inactive | NIH3T3 tox 2 104
O=C(N/N=C/c1ccc2c(c1)CCO2)c1ccccc1O	none (no result: KDM4C inh, T cruzi growth-1)
Cc1ccc(NC(=O)CSc2nnc(C)n2-c2ccccc2)cc1C	none (no result: KDM4C inh, T cruzi growth-1)
N#Cc1ccc(-c2ccc([C@H]3[C@@H](CO)N4CCCCN(S(=O)(=O)c5ccccc5)C[C@H]34)cc2)cc1	T cruzi growth-1 117 (no result: IDH1 R132H inh) | T cruzi growth-2 113 | T cruzi growth-3 inactive | 3T3 cytotox inactive | NIH3T3 tox 2 71
O=C(N/N=C/c1ccc(O)c(O)c1)c1ccccn1	none (no result: KDM4C inh, T cruzi growth-1)
N#C[C@@H]1[C@@H](c2ccc(C3=CCCCC3)cc2)[C@@H](CO)N1C(=O)NC1CCCCC1	T cruzi growth-1 98 (no result: IDH1 R132H inh) | T cruzi growth-2 104 | T cruzi growth-3 inactive | 3T3 cytotox 54 | NIH3T3 tox 2 64
COc1cccc(-c2ccc([C@H]3[C@@H](CO)N4CCCCN(C(=O)NC(C)C)C[C@H]34)cc2)c1	T cruzi growth-1 117 (no result: IDH1 R132H inh) | T cruzi growth-2 108 | T cruzi growth-3 inactive | 3T3 cytotox inactive | NIH3T3 tox 2 61
C[C@@H]1CN([C@@H](C)CO)C(=O)c2cccc(NC(=O)Nc3ccc4c(c3)OCO4)c2O[C@@H]1CN(C)Cc1ccc(Oc2ccccc2)cc1	none (no result: IDH1 R132H inh)
CCCN1C(=O)C(O)(CC(=O)c2ccc(OC)c([N+](=O)[O-])c2)c2cc(Br)ccc21 (stereo not given)	none (no result: KDM4C inh, T cruzi growth-1)
COc1ccccc1-c1ccc2c(c1)O[C@@H](CN(C)C(=O)c1ccccc1)[C@H](C)CN([C@@H](C)CO)S2(=O)=O	none
